Experimental data as given in PMC7231973 (Neurobiology of Stress, 2019).
Read-outs that look alike come from different tables or passages of the source.

Legend:
[1] = cited from earlier work
[2] = target: human GABAAR α1β1γ2 (Homo sapiens, UniProt P14867+P18505+P18507); test: Voltage-clamp, modulation of GABA EC10 response in Xenopus laevis oocytes; type: cell-based; conditions: maximum modulation of the GABA EC10 response, mean ± S.E.M. (n = 3)
Method in brief: (§1)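 Human GABAAR subtypes expressed in Xenopus laevis oocytes. The GABA EC10 (the concentration giving 10% of the maximal GABA response) was determined for each oocyte. Test compound was pre-applied for 30 s, then co-applied with EC10 GABA. Response = (I GABA EC10 + modulator / I GABA EC10) × 100, where I = current. Concentration-effect data were fitted to a four-parameter logistic equation.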

[3] = target: T1, human GABAAR α2β1γ2 (Homo sapiens, UniProt P18505+P18507+P47869); test: Voltage-clamp, modulation of GABA EC10 response in Xenopus laevis oocytes; type: cell-based; conditions: maximum modulation of the GABA EC10 response, mean ± S.E.M. (n = 3)
[4] = rodents; ref Irwin et al., 2015; cited from earlier work
[5] = target: human GABAAR α4β3δ (Homo sapiens, UniProt O14764+P28472+P48169); test: Voltage-clamp, modulation of GABA EC10 response in Xenopus laevis oocytes; type: cell-based; conditions: maximum modulation of the GABA EC10 response, mean ± S.E.M. (n = 3)
Method in brief: as §1

[6] = target: human GABAAR α1β2γ2 (Homo sapiens, UniProt P14867+P18507+P47870); test: as above; type: cell-based; conditions: maximum modulation of the GABA EC10 response, mean ± S.E.M. (n = 3)
Method in brief: as §1

[7] = target: human GABAAR α2β2γ2 (Homo sapiens, UniProt P18507+P47869+P47870); test: Voltage-clamp, modulation of GABA EC10 response in Xenopus laevis oocytes; type: cell-based; conditions: maximum modulation of the GABA EC10 response, mean ± S.E.M. (n = 3)
[8] = system: synaptic GABAARs; conditions: ref Wafford et al., 2009; Jensen et al., 2013; cited from earlier work
[9] = system: acute migraine; conditions: in vivo; cited from earlier work
[10] = system: PPD; conditions: cited from earlier work
[11] = target: T1, human GABAAR α2β1γ2; conditions: value marked #, ref Hogenkamp et al. (2014) and Carter et al. (1997); cited from earlier work
[12] = system: hippocampal DGGNs; conditions: ref Modgil et al., 2017, cited from earlier work
[13] = system: GABAARs; conditions: ref Parakala et al., 2019; cited from earlier work
[14] = system: patients with moderate to severe major depressive disorder; conditions: oral treatment for 14 days; ref Gunduz-Bruce et al., 2019; cited from earlier work
[15] = target: extrasynaptic (α4β2δ) GABAARs (Mus musculus, UniProt P22933+P63137+Q9D6F4); test: Tonic current; type: cell-based; conditions: 1 μM; VB neuron of P21 mouse; reversed by bicuculline 20 μM
Method in brief: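 Holding current was taken from the same −70 mV VB neuron recordings in P21 mouse horizontal slices. All-points histograms of holding current were compared under control, after test compound (1 μM), and after co-application of bicuculline (20 μM).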

[16] = target: synaptic (α1β2γ2) GABAARs (Mus musculus, UniProt P22723+P62812+P63137); test: mIPSCs recorded from thalamic VB neurons in horizontal slice; type: cell-based; conditions: 1 μM, 10 min; VB neuron of P21 mouse, −70 mV
Method in brief: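 GABAAR mIPSCs were recorded at −70 mV from thalamic VB neurons in horizontal slices from P21 mice. Recordings were made under control conditions and after 10 min of test compound at 1 μM. mIPSC decay was examined.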

[17] = system: rodent seizure models; conditions: ref Hogenkamp et al., 2014; cited from earlier work
[18] = system: GABAARs; conditions: ref Harrison and Simmonds, 1984; cited from earlier work
[19] = ref Harrison and Simmonds, 1984; cited from earlier work
[20] = system: traumatic brain injury; conditions: ref Wright et al., 2014, Skolnick et al.; cited from earlier work
[21] = system: humans; conditions: 500 mg intravenously (iv.); ref Merryman et al., 1954; cited from earlier work

Chain of human GABAAR α2β2γ2 (P47869 29-451): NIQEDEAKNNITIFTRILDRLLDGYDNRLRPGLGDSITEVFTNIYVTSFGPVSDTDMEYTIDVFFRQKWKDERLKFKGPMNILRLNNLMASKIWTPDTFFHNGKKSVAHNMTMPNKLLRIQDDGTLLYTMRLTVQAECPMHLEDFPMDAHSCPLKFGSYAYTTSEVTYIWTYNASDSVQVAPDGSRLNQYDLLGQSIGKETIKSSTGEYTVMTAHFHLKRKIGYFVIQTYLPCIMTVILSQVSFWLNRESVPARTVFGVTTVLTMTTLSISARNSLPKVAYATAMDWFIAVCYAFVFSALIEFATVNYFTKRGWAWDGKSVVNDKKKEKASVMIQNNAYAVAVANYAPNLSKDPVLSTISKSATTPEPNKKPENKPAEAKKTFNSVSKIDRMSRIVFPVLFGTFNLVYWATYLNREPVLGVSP
Chain of human GABAAR α2β2γ2 (P47870 26-512): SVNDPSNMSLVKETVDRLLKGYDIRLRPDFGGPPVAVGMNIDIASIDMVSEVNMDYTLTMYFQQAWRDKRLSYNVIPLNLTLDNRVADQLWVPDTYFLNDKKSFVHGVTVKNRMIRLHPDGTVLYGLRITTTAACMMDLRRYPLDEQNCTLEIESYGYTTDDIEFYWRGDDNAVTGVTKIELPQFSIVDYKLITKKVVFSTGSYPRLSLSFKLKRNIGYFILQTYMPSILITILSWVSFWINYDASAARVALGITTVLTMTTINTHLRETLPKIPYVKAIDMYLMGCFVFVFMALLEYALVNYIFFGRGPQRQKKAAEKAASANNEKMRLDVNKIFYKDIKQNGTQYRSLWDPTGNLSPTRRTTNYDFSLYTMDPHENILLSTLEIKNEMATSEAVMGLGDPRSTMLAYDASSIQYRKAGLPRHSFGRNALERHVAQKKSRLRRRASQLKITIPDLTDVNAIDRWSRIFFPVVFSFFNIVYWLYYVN
Chain of human GABAAR α2β2γ2 (P18507 40-475): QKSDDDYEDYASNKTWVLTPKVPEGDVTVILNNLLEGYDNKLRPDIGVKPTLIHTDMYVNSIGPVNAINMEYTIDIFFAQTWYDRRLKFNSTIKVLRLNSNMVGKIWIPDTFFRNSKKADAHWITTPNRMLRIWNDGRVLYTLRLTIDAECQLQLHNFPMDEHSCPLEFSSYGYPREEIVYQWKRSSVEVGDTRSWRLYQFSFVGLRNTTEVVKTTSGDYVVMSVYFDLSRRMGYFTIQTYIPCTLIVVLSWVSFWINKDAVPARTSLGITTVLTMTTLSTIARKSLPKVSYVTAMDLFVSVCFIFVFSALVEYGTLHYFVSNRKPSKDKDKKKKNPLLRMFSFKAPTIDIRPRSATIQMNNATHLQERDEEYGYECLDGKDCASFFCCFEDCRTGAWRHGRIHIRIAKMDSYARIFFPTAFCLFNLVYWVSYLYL
T1 sequence (P47869 29-451): as the sequence (P47869 29-451) above
T1 sequence (P18505 26-474): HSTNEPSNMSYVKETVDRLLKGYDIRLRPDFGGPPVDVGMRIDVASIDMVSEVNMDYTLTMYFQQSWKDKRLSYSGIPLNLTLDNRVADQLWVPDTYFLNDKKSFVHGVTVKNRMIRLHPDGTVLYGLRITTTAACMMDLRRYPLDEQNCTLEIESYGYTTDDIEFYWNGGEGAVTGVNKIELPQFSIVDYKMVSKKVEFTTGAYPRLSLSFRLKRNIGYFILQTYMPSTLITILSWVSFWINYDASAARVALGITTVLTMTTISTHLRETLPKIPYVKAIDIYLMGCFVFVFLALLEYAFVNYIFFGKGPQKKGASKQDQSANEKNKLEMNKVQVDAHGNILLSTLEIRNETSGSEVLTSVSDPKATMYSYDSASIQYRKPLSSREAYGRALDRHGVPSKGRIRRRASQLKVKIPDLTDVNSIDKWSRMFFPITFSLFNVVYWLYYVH
T1 sequence (P18507 40-475): as the sequence (P18507 40-475) above
Chain of human GABAAR α4β3δ (P48169 36-554): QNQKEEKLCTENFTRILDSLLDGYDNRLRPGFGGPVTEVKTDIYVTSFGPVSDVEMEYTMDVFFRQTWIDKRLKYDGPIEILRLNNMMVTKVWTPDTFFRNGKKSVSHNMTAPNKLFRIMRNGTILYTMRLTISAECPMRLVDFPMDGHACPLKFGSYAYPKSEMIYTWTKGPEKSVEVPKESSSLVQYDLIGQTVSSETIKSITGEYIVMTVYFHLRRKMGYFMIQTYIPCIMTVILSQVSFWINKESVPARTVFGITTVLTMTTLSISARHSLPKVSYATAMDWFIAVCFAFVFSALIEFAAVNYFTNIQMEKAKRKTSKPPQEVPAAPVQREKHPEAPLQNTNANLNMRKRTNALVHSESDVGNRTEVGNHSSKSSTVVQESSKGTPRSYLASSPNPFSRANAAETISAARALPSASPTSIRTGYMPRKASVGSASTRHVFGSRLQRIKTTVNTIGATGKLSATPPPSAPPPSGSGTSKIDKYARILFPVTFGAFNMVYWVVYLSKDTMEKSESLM
Chain of human GABAAR α4β3δ (P28472 26-473): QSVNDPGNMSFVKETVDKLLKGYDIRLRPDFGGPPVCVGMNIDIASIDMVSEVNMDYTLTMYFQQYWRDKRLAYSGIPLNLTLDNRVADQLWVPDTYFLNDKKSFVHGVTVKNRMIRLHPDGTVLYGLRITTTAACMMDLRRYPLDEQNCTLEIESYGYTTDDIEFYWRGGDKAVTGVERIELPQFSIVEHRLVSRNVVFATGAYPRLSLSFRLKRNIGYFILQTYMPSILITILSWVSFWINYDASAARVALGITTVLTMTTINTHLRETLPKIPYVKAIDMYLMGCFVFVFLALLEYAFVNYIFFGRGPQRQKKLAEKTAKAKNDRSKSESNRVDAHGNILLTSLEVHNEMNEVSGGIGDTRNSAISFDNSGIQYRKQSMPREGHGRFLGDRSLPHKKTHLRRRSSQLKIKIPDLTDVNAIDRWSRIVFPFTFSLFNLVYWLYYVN
Chain of human GABAAR α4β3δ (O14764 25-452): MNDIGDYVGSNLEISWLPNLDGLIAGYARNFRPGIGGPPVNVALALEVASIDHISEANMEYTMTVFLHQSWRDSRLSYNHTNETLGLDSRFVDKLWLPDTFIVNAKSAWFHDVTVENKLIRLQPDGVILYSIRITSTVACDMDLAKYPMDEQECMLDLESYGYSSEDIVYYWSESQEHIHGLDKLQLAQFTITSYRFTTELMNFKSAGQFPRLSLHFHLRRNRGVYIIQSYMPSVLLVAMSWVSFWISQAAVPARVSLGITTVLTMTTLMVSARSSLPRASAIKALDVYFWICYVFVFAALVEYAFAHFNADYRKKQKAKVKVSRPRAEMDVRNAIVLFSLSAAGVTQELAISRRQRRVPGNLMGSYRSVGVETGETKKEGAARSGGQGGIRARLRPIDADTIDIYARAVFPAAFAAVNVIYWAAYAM
Chain of human GABAAR α1β1γ2 (P14867 28-456): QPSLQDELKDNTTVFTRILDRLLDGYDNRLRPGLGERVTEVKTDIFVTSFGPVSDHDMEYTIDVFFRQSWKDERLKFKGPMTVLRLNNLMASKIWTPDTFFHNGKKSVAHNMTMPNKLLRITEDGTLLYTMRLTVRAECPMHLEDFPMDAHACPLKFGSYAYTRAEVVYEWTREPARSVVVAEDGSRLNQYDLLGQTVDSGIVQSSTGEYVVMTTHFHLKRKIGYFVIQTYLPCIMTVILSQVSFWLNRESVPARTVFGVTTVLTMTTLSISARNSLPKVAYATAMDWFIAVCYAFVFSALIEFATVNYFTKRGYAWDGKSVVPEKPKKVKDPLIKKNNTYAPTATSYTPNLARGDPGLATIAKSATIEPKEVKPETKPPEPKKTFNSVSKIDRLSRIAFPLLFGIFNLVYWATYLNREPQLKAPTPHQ
Chain of human GABAAR α1β1γ2 (P18505 26-474): as the sequence (P18505 26-474) above
Chain of human GABAAR α1β1γ2 (P18507 40-475): as the sequence (P18507 40-475) above
Chain of human GABAAR α1β2γ2 (P14867 28-456): as the sequence (P14867 28-456) above
Chain of human GABAAR α1β2γ2 (P47870 26-512): as the sequence (P47870 26-512) above
Chain of human GABAAR α1β2γ2 (P18507 40-475): as the sequence (P18507 40-475) above
Chain of synaptic (α1β2γ2) GABAARs (P62812 28-455): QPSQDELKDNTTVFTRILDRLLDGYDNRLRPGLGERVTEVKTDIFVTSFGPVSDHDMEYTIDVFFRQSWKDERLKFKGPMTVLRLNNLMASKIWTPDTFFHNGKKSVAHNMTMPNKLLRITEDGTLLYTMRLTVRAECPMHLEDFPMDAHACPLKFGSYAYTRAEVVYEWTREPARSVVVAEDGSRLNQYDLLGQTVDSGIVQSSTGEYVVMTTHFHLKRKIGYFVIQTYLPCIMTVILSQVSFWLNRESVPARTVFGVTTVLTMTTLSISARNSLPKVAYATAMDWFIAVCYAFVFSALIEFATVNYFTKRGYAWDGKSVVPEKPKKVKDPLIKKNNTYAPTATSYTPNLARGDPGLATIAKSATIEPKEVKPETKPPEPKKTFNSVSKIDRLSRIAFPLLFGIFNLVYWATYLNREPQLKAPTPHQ
Chain of synaptic (α1β2γ2) GABAARs (P63137 25-512 limits assumed): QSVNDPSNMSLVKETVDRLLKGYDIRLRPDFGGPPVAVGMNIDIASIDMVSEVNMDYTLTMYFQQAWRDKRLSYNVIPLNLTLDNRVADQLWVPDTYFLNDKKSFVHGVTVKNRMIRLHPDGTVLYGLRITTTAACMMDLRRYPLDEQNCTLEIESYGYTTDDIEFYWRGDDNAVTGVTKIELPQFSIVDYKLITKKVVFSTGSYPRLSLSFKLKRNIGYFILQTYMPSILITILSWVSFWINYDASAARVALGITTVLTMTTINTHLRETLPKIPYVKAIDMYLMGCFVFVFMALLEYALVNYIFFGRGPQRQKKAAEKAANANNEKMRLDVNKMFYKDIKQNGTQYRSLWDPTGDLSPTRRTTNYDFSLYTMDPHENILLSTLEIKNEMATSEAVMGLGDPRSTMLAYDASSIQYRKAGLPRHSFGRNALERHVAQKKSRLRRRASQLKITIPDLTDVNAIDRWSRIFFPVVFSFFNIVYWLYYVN
Chain of synaptic (α1β2γ2) GABAARs (P22723 39-474): as the sequence (P18507 40-475) above

CCOC(=O)Nc1ccc(NCc2c(C)cc(C)cc2C)cc1N [AA29504]
ratio of brain to plasma levels ([1]; ref Hoestgaard-Jensen et al., 2010): favorable ratio of brain to plasma levels

CC(=O)[C@H]1CC[C@H]2[C@@H]3CC[C@H]4C[C@H](O)CC[C@]4(C)[C@H]3CC[C@]12C [AlloP, 5α-pregnan-3α-ol-20-one]
Max Mod ± SEM [2]: 817 ± 62 % control | Max Mod ± SEM [3]: 878 ± 211 % control | brain concentration relative to that in plasma [4]: 3 × | Max Mod ± SEM [5]: 1401 ± 88 % control | Max Mod ± SEM [6]: 909 ± 68 % control | Max Mod ± SEM [7]: 485 ± 257 % control

O=C(Nc1c(-c2cccs2)nc2ccccn12)c1ccc(Cl)cc1 [DS2]
CNS penetration ([1]; ref Wafford et al., 2009, Jensen et al., 2013): poor CNS penetration | activity on synaptic GABAARs [8]: no activity

CC(=O)[C@H]1CC[C@H]2[C@@H]3CC[C@H]4C[C@](C)(O)CC[C@]4(C)[C@H]3CC[C@]12C [Ganaxolone, 3alpha-hydroxy-3beta-methyl-5alpha-pregnan-20-one]
Max Mod ± SEM [2]: 1006 ± 241 % control | outcome in phase II trials, acute migraine [9]: failed to demonstrate efficacy | outcome in PPD, preliminary findings ([10]; oral (p.o) dose of 1175 mg once per day for 28 days, ref trade press): not meeting primary endpoints | Max Mod ± SEM [5]: 1710 ± 534 % control | Max Mod ± SEM [11]: 700 ± 50^# % control | Max Mod ± SEM [6]: 1151 ± 367 % control | sustained enhancement of tonic conductance ([12]; in contrast to allopregnanolone): did not produce a sustained enhancement | acute effect on tonic current [12]: acutely increased the tonic current | Max Mod ± SEM [7]: 646 ± 254 % control

C=C[C@]12CCC(=O)C=C1CC[C@H]1[C@@H]3CC[C@H](C(C)=O)[C@@]3(C)CC[C@@H]12 [ORG OD 02-0]
direct interaction with GABAARs [13]: no direct interaction with GABAARs

C[C@@]1(O)CC[C@H]2[C@H](CC[C@@H]3[C@@H]2CC[C@]2(C)[C@@H](C(=O)Cn4cc(C#N)cn4)CC[C@@H]32)C1 [SAGE-217, 3alpha-Hydroxy-3beta-methyl-21-(4-cyano-1H-pyrazol-1’-yl)-19-nor-5beta-pregnan-20-one]
Max Mod ± SEM [2]: 488 ± 33 % control | depressive symptoms [14]: effective in reducing depressive symptoms | main side effects [14]: dizziness and somnolence/sedation | Max Mod ± SEM [3]: 851 ± 93 % control | tonic current [15]: enhance the tonic current | outcome of phase II study ([10]; 30 mg p.o. once a day for 14 days, reported by Sage): positive results | Max Mod ± SEM [5]: 783 ± 122 % control | duration of miniature inhibitory postsynaptic currents (mIPSCs) [16]: greatly prolong | Max Mod ± SEM [6]: 823 ± 353 % control | Max Mod ± SEM [7]: 1355 ± 173 % control

C[C@@]1(O)CC[C@@]2(C)[C@@H](CC[C@@H]3[C@@H]2CC[C@]2(C)[C@@H](c4cc(CO)on4)CC[C@@H]32)C1 [UCI-50027, 3-[3α-hydroxy-3β-methyl-5α-androstan-17β-yl]-5-(hydroxymethyl)isoxazole]
Max Mod ± SEM [2]: 472 ± 84 % control | anticonvulsant/anxiolytic therapeutic index [17]: greater anticonvulsant/anxiolytic therapeutic index than ganaxolone | Max Mod ± SEM [3]: 277 ± 47 % control | Max Mod ± SEM [5]: 919 ± 229 % control | Max Mod ± SEM [6]: 587 ± 91 % control | Max Mod ± SEM [7]: 595 ± 176 % control

CC(=O)[C@H]1CC[C@H]2[C@@H]3CC[C@H]4C[C@@H](O)CC[C@]4(C)[C@H]3C(=O)C[C@]12C [betaxalone]
effect on GABAARs [18]: no effect | behavioural effect [19]: behaviourally inert

CC(=O)[C@H]1CC[C@H]2[C@@H]3CCC4=CC(=O)CC[C@]4(C)[C@H]3CC[C@]12C [progesterone]
outcome in phase III trials, moderate to severe traumatic brain injury [20]: failed to meet primary criteria | effect in humans [21]: anesthetic effect
